Screening data (PubChem)
DENV2 CPE rescue = DENV2-induced cell death inhibition; DENV2-infected cells, cytopathic effect rescue, plate reader; CPE inhibition, % at 9.99 µM; 350,000 tested, 1.7% active; in the data active = CPE inhibition above about 20%, passing the limit was not always enough; inconclusive = no clear call, values can overlap the other calls; tested in BHK-21 cells;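 note: 0% = median of neutral control wells and 100% = median of positive control wells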
SIRT5 inh = sirtuin-5 (human) deacylase inhibition; AID 652115; Purified SirT5, succinyl-peptide AMC, trypsin-coupled fluorescence; 330,000 tested, 1.1% active; inhibition, % at 15 µM; in the data active = inhibition above about 15%; inconclusive = no clear call, values can overlap the other calls
Target sequence (Q9NXA8 whole entry, looked up): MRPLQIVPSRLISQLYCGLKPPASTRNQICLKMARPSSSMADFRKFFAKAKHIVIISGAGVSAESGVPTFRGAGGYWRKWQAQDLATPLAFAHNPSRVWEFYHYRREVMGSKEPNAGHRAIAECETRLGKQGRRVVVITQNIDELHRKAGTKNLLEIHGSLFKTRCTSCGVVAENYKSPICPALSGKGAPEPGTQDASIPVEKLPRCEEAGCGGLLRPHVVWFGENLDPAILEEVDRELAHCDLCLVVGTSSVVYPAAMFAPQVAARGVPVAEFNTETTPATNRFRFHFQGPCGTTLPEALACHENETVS
E-sel inducer = induces E-selectin expression in human endothelial cells; HUVEC E-selectin immunofluorescence imaging; normalized: neutral wells 0, TNF-alpha wells 100; activation, % at 7.58 µM; 260,000 tested, 0.37% active; AID 686992;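 active = mean E-selectin-positive cell signal at least 10% of the positive control, reached in at least 60% of replicates, without over 20% cell loss; inconclusive = no rule given, readout overlaps actives, possibly toxicity-flagged; inactive = the rest, including those meeting only one limit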
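Read-out: % PE-positive cells | Test system: HUVEC | Doses: One compound dose added by pin transfer | Buffer or medium: EGM-2 over gelatin coat | Signal: Immunofluorescence imaging | Benchmarks: TNF-alpha, DMSO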
Numbers without * were called inactive; ? = inconclusive; · = no result shown; ! = a repeat was not active. Only some compounds are listed: those with a hit (about 2.9% of all), similar ones and a draw of the others.

SMILES | DENV2 CPE rescue | SIRT5 inh | E-sel inducer
C[C@H](CO)N1C[C@H](C)[C@@H](CN(C)S(=O)(=O)c2cn(C)cn2)OCCCC[C@H](C)Oc2ccc(NS(=O)(=O)c3cccs3)cc2C1=O | 14 | 2 | 0
O=C(CSC1CC(=O)N(c2ccc(C(=O)O)cc2)C1=O)Nc1ccc(Cl)cc1 (centres undefined) | -3 | 18* | 1
Cc1noc(C)c1S(=O)(=O)N(C)C[C@H]1OCCCC[C@@H](C)Oc2ccc(NS(=O)(=O)c3cccs3)cc2C(=O)N([C@H](C)CO)C[C@@H]1C | -9 | -4 | 0
COc1cccc(/C=C2/C(=O)NN(c3ccc(Br)cc3)C2=O)c1O | 7 | 3 | ·
CO[C@@H]1CN(C)C(=O)c2ccc(NS(=O)(=O)c3cccc(F)c3)cc2OC[C@@H](C)N(C(=O)Cc2cccnc2)C[C@H]1C | 82* | · | 0
O=C(C[C@H]1C[C@H]2c3cc(NC(=O)NC4CCCCC4)ccc3O[C@H]2[C@H](CO)O1)NCC(F)(F)F | 49* | -5 | 1
N#C[C@H]1[C@@H](c2ccc(C3=CCCC3)cc2)[C@@H](CO)N1C(=O)C1CCCC1 | 72* | · | 0
Cc1noc(C)c1NC(=O)Nc1ccc2c(c1)C(=O)N([C@H](C)CO)C[C@H](C)[C@H](CN(C)Cc1ccc(C(=O)Nc3ccccc3N)cc1)O2 | 22* | · | ·
COc1ccc(S(=O)(=O)N2CCCCC2c2cc(C(=O)Nc3ccccc3Cl)no2)cc1 (centres undefined) | -2 | · | 0
CO[C@@H]1CN(C)C(=O)c2ccc(NS(=O)(=O)c3cccc(F)c3)cc2OC[C@@H](C)NC[C@@H]1C | 71* | -3 | 2
COc1ccccc1CNC(=O)C[C@@H]1CC[C@@H](NC(=O)CN(C)C)[C@@H](CO)O1 | 0 | -4 | -1
COc1ccc(NC(=O)N(C)C[C@@H]2Oc3cc(C#CCC(C)C)ccc3S(=O)(=O)N([C@@H](C)CO)C[C@H]2C)cc1 | 9 | 31* | 0
CCN(CC)S(=O)(=O)c1ccc(O)c(C(=O)OCC(=O)Nc2ccc(OC(F)(F)F)cc2)c1 | -4 | -3 | ·
CC(C)OCC(O)CN1CCC(Cc2ccccc2)CC1 (centres undefined) | 13 | 1 | ·
CC(C)NC(=O)N(C)C[C@H]1Oc2ccc(NC(=O)Nc3ccccc3)cc2C(=O)N([C@H](C)CO)C[C@H]1C | 9 | -2 | -4
CCN(CC)CCCNc1cc(C(F)(F)F)c(C#N)c2nc3ccccc3n12 | 6 | -10 | 1
COc1ccc(CCNC(=O)CSc2ncc(C(=O)Nc3ccccc3)c(=O)n2C)cc1 | -1 | 0 | 0
Cc1noc(C)c1S(=O)(=O)N(C)C[C@@H]1OCCCC[C@@H](C)Oc2ccc(NC(=O)Nc3ccc(F)cc3)cc2C(=O)N([C@H](C)CO)C[C@H]1C | -3 | -5 | 0
C=CCn1c(SCC(=O)NC(=O)c2cccn2C)nc2ccccc2c1=O | ? | 0 | ·
CC(C)NC(=O)N(C)C[C@H]1Oc2ccc(NC(=O)Nc3cccc4ccccc34)cc2CC(=O)N([C@H](C)CO)C[C@H]1C | 6 | -2 | 0
C[C@@H]1CN([C@@H](C)CO)C(=O)CCCn2cc(nn2)CO[C@@H]1CN(C)C(=O)Nc1ccccc1C(F)(F)F | · | · | 2
COc1cc(C(=S)N2CCCC2)ccc1OCc1ccc(C)cc1 | 47* | -4 | ·
C[C@@H]1CCCCO[C@H](CN(C)C(=O)Nc2ccccc2)[C@H](C)CN([C@H](C)CO)C(=O)c2cc(NS(=O)(=O)c3cn(C)cn3)ccc2O1 | -5 | 0 | 0
C[C@H](CO)N1C[C@H](C)[C@@H](CN(C)S(=O)(=O)c2cccs2)Oc2ccc(NS(=O)(=O)c3ccc(Cl)cc3)cc2CC1=O | 7 | 3 | 98*
O=C(NCCO)Nc1ccc(Cl)cc1 | -2 | 19* | 0
SMILES | DENV2 CPE rescue | SIRT5 inh | E-sel inducer
O=C(OCC#CCSc1nnc(-c2cccc3ccccc23)o1)c1ccc(Cl)cc1 | -4 | -7 | 0
C[C@@H]1CCCCO[C@H](CN(C)C(=O)NC2CCCCC2)[C@@H](C)CN([C@H](C)CO)C(=O)c2cc(NC(=O)Nc3ccccc3)ccc2O1 | -6 | -1 | 0
C[C@@H]1CN([C@@H](C)CO)C(=O)c2cc(NC(=O)c3ccncc3)ccc2O[C@@H](C)CCCCO[C@H]1CN(C)C | ? | 8 | 0
O=S(=O)(N[C@@H]1CCCN(Cc2ccc(OCCO)cc2)C1)c1ccccc1 | 2 | · | ·
COc1cccc(-c2ccc3n(c2=O)C[C@H]2[C@H](CO)[C@@H](C(=O)NCC4CC4)N(C(=O)NC(C)C)[C@@H]32)c1 | 8 | -25 | 0
COc1ccccc1N1CCN(Cc2ccc(C(=O)O)cc2)CC1 | 0 | -7 | ·
COc1ccc(CN(C)C[C@H]2Oc3ccc(NS(=O)(=O)c4cccs4)cc3C(=O)N([C@@H](C)CO)C[C@H]2C)cc1 | 16 | -5 | -7
C[C@H]1CN([C@@H](C)CO)C(=O)c2cc(-c3cccnc3)cnc2O[C@@H]1CN(C)C(=O)Nc1ccc2c(c1)OCO2 | -2 | 0 | 0
C[C@H](CO)N1C[C@H](C)[C@H](CN(C)Cc2ccc(C(=O)Nc3ccccc3N)cc2)Oc2c(NS(=O)(=O)c3cn(C)cn3)cccc2C1=O | 34* | 5 | ·
CN(C)C(CNC(=O)c1ccccc1C(F)(F)F)c1ccco1 (centres undefined) | 1 | -4 | 0
COc1ccccc1NC(=O)N[C@@H]1CC[C@H](CCNS(=O)(=O)c2ccc(F)cc2)O[C@H]1CO | -1 | -2 | 0
COc1ccc(NC(=O)Nc2ccc3c(c2)C(=O)N([C@@H](C)CO)C[C@@H](C)[C@H](CN(C)S(=O)(=O)c2ccc(F)cc2)O3)cc1 | -24 | · | -11
CCCCC1=CC2=CC(=O)C(C)(OC(=O)CC)C(=O)C2=CN1c1ccc(OC)cc1 (centres undefined) | -2 | 10 | 0
COc1ccc(S(=O)(=O)N2C[C@H](O)COC[C@H]3O[C@H](CC(=O)NCCCN(C)C)CC[C@@H]32)cc1 | 21* | 4 | 0
Cc1nc(C)c(CC(=O)N2CCc3c([nH]c4ccccc34)C2c2ccccn2)s1 (centres undefined) | 5 | 18* | ·
CC(=O)N1CC2(C1)[C@@H](c1ccc(-c3ccc(F)cc3)cc1)[C@H](CO)N2C(C)=O | 7 | -6 | 0
Cc1cccc(-c2ncc(CN3CCN(C4CCCC4)C(CCO)C3)cn2)c1 (centres undefined) | 5 | -1 | ·
COC(=O)C1=C(C)N(CC(C)C)C(=S)NC1c1cccc(Br)c1 (centres undefined) | -13 | · | 0
COc1ccc(-c2ccc3c(c2)S(=O)(=O)c2cccc(C(=O)NCCOc4ccccc4Cl)c2C3=O)cc1OC | 22* | -4 | 0
Cc1ccc(S(=O)(=O)NCCC(=O)NC2CCCCCC2)cc1C | -11 | -2 | 5
CCOc1ccc(/C=N/n2nnnc2N)cc1OCC | 27* | -3 | 0
Cc1cc(C)c(NC(=O)Nc2ccc3c(c2)OCO3)c(C)c1 | 2 | -1 | -1
CCCC#Cc1ccc([C@@H]2[C@@H](CO)N3CCCCN(CC4CCOCC4)C[C@@H]23)cc1 | ? | -3 | 0
CN(C)C(=O)c1cccc(-c2ccc(C3[C@@H]4CN(C(=O)Cc5ccccc5)C[C@H]3N4)cc2)c1 (some centres undefined) | 12 | · | 0
Cc1ccc(C(=O)C2CCN(CC(=O)Nc3nc(C)cs3)CC2)cc1 | 3 | 19* | ·
SMILES | DENV2 CPE rescue | SIRT5 inh | E-sel inducer
COc1ccccc1NC(=O)N1CCCCN2[C@H](CO)[C@@H](c3ccc(C#CC4CCCC4)cc3)[C@@H]2C1 | 36* | 10 | -1
Cc1cc([N+](=O)[O-])nn1CCCC(=O)NC(C)c1ccccc1 (centres undefined) | -23 | 38* | -1
CCCN1C[C@@H](C)[C@H](OC)CN(C)C(=O)c2ccc(NC(=O)Nc3c(C)noc3C)cc2OC[C@@H]1C | 22* | 4 | 0
Cn1ncc([N+](=O)[O-])c1C(=O)N/N=C/c1c[nH]c2ccccc12 | 0 | 2 | 0
CCCNC(=O)N[C@@H]1CC[C@@H](CCn2cc(C3CCCCC3)nn2)O[C@H]1CO | -10 | 0 | 0
Cc1c(C)c2ccc(OC(C)C(=O)N3CC[C@@]4(O)CCCC[C@H]4C3)cc2oc1=O (some centres undefined) | 8 | -22 | ·
CCOc1ccc(/C=C2\SC(=S)N(C)C2=O)cc1OC | 10 | 3 | 0
O=C(NCC1CC1)c1ccc2c3n(nc2c1)-c1ccccc1CO3 | 3 | 1 | 0
CCC(=O)N1C[C@H](C)[C@@H](OC)CN(C)C(=O)c2ccc(NC(=O)C3CC3)cc2OC[C@@H]1C | 40* | -2 | 0
